Sampled rows, rich in hits. Any-hit rate of the full collection: about 3.2%.
UBC13 polyUb: human UBC13 polyubiquitination inhibition; P61088; UBC13 polyubiquitin chain formation, TR-FRET; inhibition, % at 20 µM; 0.47% of 330,000 active; in the data active = inhibition above about 45%, passing the limit was not always enough
MEKK2wt PB1 HTS: raises or lowers MEK5 binding to wildtype human MEKK2 PB1 domain; Q9Y2U5; bead flow cytometry, Alexa488-MEK5 binding to MEKK2 WT; actives lie on both sides; binding response (% of control), % at 10 µM; 1.1% of 290,000 active; in the data active = binding response below about 67% or above about 130%
Apaf-1 inh: inhibitors of human Apaf-1 apoptosome | O14727 | reconstituted apoptosome caspase-3 activity, DEVD-Rh110 fluorescence | inhibition, % at 20 µM | 0.71% of 330,000 active; active = inhibition of at least 40% at 20 µM;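 also: plate controls were DMSO wells for no effect and DEVD-CHO caspase inhibitor wells for full effect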
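Material: biochemical Apaf-1 apoptosome reconstitution. Medium: Hepes buffer, pH 7.5. Also added: cytochrome c activation, bis-DEVD rhodamine 110 substrate. Timing: 30 min compound preincubation, 50 min activation, room temperature. Measured by: rhodamine 110 fluorescence at Ex 480/Em 540 nm.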
MEKK3 PB1 HTS: raises or lowers MEK5 binding to the human MEKK3 PB1 domain | 1.4% of 290,000 active | Q99759 | binding response (% of control), % at 10 µM | bead-based flow cytometry, Alexa488-MEK5 binding to MEKK3; actives lie on both sides; 0 = blocked by unlabeled MEK5, 100 = vehicle;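 active = binding response more than 3 SD above or below the average of its plate-row segment, actives on both sides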;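 also: Alexa488 bead fluorescence after subtracting the streptavidin-only scavenger bead signal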
MEKK2mut PB1 HTS: signal of MEK5 binding to mutant human MEKK2 PB1 domain; bead flow cytometry, Alexa488-MEK5 binding to MEKK2 mutant; percent response, % at 10 µM; 0.35% of 290,000 active; AID 1530; in the data active = percent response above about 24%, passing the limit was not always enough
Pemphigus Ab inh: blocks pemphigus antibody binding to human desmoglein-3. P32926. DSG3-coupled beads, scFv-anti-DSG3-GFP binding, flow cytometry; stronger effect = lower value. binding (percent of control), % at 10 µM. 0.48% of 310,000 active. AID 588358;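 active = binding more than 3 SD below its plate's average and above zero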;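 also: hits lower antibody fragment binding to DSG3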
MEKK2wt confirm: raises or lowers MEK5 binding to wildtype human MEKK2, retest; bead flow cytometry, Alexa488-MEK5 binding to MEKK2 WT; actives lie on both sides; binding response (% of control), % at 10 µM; shares compounds with MEKK3 PB1 HTS; 2.4% of 5,900 active; AID 1892; in the data active = binding response below about 16% or above about 210%; inactive = in between
MEKK2mut confirm: signal of MEK5 binding to mutant human MEKK2, retest. shares compounds with MEKK3 PB1 HTS. 2% of 5,900 active. percent response, % at 10 µM. bead flow cytometry, Alexa488-MEK5 binding to MEKK2 mutant; in the data active = percent response mostly above about 71%, no sharp cut-off; inactive = mostly below about 38%;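 also: higher means compound restores mutant binding toward wildtype level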
MEKK3-MEK5 inh: confirmation of inhibitors of MEK5 binding to human MEKK3; shares compounds with MEKK3 PB1 HTS; bead flow cytometry, Alexa488-MEK5 binding to MEKK3; stronger effect = lower value; binding response (% of control), % at 10 µM; 1.8% of 5,900 active;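 active = binding response below 72% of control, or above a set upper limit, though filed actives all read lower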;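 also: 100% = DMSO only wells and 0% = binding blocked by excess unlabeled MEK5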
An asterisk follows results filed as active; [ ] = another dose, or the depositor's remark.

What do the screens show for `CC(C(=O)NC(N)=O)N1C(=O)NC(c2ccccc2)(c2ccccc2)C1=O` (stereo not drawn)?
UBC13 polyUb: 7.1; MEKK2wt PB1 HTS: 100.0; Apaf-1 inh: 10.5; MEKK3 PB1 HTS: 98.0; MEKK2mut PB1 HTS: 0.0

How did COc1ccc(CC(=O)N2N=C(C)CC2(O)c2cccnc2)cc1OC (stereo not drawn) do in these assays?
UBC13 polyUb: 12.6; MEKK2wt PB1 HTS: 100.0; Apaf-1 inh: 0.9; MEKK3 PB1 HTS: 128.0*; MEKK2mut PB1 HTS: -1.0; Pemphigus Ab inh: 87.7; MEKK2wt confirm: 103.0; MEKK2mut confirm: -4.0; MEKK3-MEK5 inh: 103.0

Results for Cn1c(=O)n(C)c2cc(/C=N/n3cnnc3)ccc21 ?
UBC13 polyUb: -2.5; MEKK2wt PB1 HTS: 91.0; Apaf-1 inh: 6.7; MEKK3 PB1 HTS: 92.0; MEKK2mut PB1 HTS: -3.0

What do the screens show for `Cc1ccc(SCc2nc3ccccc3n2CC(=O)Nc2ccc(Cl)cc2)cc1`?
UBC13 polyUb: -6.3; MEKK2wt PB1 HTS: 136.0*; Apaf-1 inh: 3.3; MEKK3 PB1 HTS: 106.0; MEKK2mut PB1 HTS: 26.0*; Pemphigus Ab inh: 95.8; MEKK2wt confirm: 121.0; MEKK2mut confirm: 18.0; MEKK3-MEK5 inh: 111.0

Results for O=C(NCC1CCCO1)c1csc2c1CCCCC2 (stereo not drawn) ?
UBC13 polyUb: 1.0; MEKK2wt PB1 HTS: -4.0*[inhibitor]; Apaf-1 inh: -12.4; MEKK3 PB1 HTS: 0.0*[inhibitor]; MEKK2mut PB1 HTS: -39.0; Pemphigus Ab inh: 92.6; MEKK2wt confirm: 107.0; MEKK2mut confirm: 9.0; MEKK3-MEK5 inh: 106.0

Results for O=C(CN1CCOCC1)NNc1c2ccccc2nc2ccccc12 ?
UBC13 polyUb: -40.0; MEKK2wt PB1 HTS: 37.0*[inhibitor]; Apaf-1 inh: -6.3; MEKK3 PB1 HTS: 40.0*[inhibitor]; MEKK2mut PB1 HTS: -9.0; MEKK2wt confirm: 103.0; MEKK2mut confirm: -3.0; MEKK3-MEK5 inh: 105.0

Results for COC(=O)C1=C(C)NC(C)=C(C(=O)O[C@@H]2CCCN(Cc3ccccc3)C2)[C@@H]1c1cccc([N+](=O)[O-])c1 ?
UBC13 polyUb: 18.8; MEKK2wt PB1 HTS: 145.0*; Apaf-1 inh: 27.1; MEKK3 PB1 HTS: 111.0; MEKK2mut PB1 HTS: 10.0; Pemphigus Ab inh: 110.3; MEKK2wt confirm: 120.0; MEKK2mut confirm: 9.0; MEKK3-MEK5 inh: 106.0

What do the screens show for `COc1ccc2cc(C(=O)N3CCc4ccccc43)[nH]c2c1`?
UBC13 polyUb: 6.3; MEKK2wt PB1 HTS: 102.0; Apaf-1 inh: 6.4; MEKK3 PB1 HTS: 109.0; MEKK2mut PB1 HTS: 9.0; Pemphigus Ab inh: 105.8

Results for O=C(NCCN1CCCCCC1)c1ccc(CS(=O)(=O)c2ccc(Br)cc2)o1 ?
UBC13 polyUb: 31.9; MEKK2wt PB1 HTS: 169.0*; Apaf-1 inh: 32.3; MEKK3 PB1 HTS: 99.0; MEKK2mut PB1 HTS: 26.0*; Pemphigus Ab inh: 122.1; MEKK2wt confirm: 183.0; MEKK2mut confirm: 59.0; MEKK3-MEK5 inh: 113.0

Results for Cc1cccc(C)c1NC(=O)CN(c1c(C)cccc1C)S(C)(=O)=O ?
Pemphigus Ab inh: 100.0

What do the screens show for `CN(C)c1ccc(C(=O)n2nnc3ccccc32)cc1`?
UBC13 polyUb: 18.7; MEKK2wt PB1 HTS: -7.0*[inhibitor]; Apaf-1 inh: -22.3; MEKK3 PB1 HTS: 1.0*[inhibitor]; MEKK2mut PB1 HTS: -24.0; Pemphigus Ab inh: 124.4; MEKK2wt confirm: 103.0; MEKK2mut confirm: 2.0; MEKK3-MEK5 inh: 102.0

What do the screens show for `CCOC(=O)[C@H]1[C@H]2COc3ccc(Cl)cc3[C@@H]2N2C(=O)[C@@H](C)NC(=O)[C@@]12C`?
UBC13 polyUb: 1.6; Apaf-1 inh: 1.3; Pemphigus Ab inh: 98.1

How did O=C(COc1ccc2c(c1)CCC2)N1CCN(c2ccccc2F)CC1 do in these assays?
UBC13 polyUb: 7.1; MEKK2wt PB1 HTS: 109.0; Apaf-1 inh: 18.1; MEKK3 PB1 HTS: 142.0*; MEKK2mut PB1 HTS: 0.0; Pemphigus Ab inh: 134.0; MEKK2wt confirm: 108.0; MEKK2mut confirm: 6.0; MEKK3-MEK5 inh: 104.0

Assay outcomes as filed in PubChem.
